Measured values gathered from unrelated publications.
Compare with care: the assays were run in different laboratories.
Read-out: metabolic stability

Compound	host	sample	tested at	pH	half-life [min]
O=c1ccc2ccc(O)cc2o1	rat	liver microsomes	–	–	2.42
CC(=O)c1c(C)c2cnc(Nc3ccc(N4CCNCC4)cn3)nc2n(C2CCCC2)c1=O	rat	liver microsomes	1 µM	pH 7.4	90.4
O=C(c1ccc(F)cc1)C1CCN(CCn2c(=O)[nH]c3ccccc3c2=O)CC1	rat	liver microsomes	–	–	17.8
CCN(CC)CCNC(=O)c1c(C)[nH]c(/C=C2\C(=O)Nc3ccc(F)cc32)c1C	rat	liver microsomes	1 µM	–	77
O=c1ccc2ccc(O)cc2o1	Sprague-Dawley rat	hepatocytes	1 µM	–	11.4
CCOc1ccc2ccc(=O)oc2c1	male Sprague-Dawley rat	hepatocytes	1 µM	–	13.1
CN(C)C(=O)c1cc2cnc(Nc3ccc(N4CCNCC4)cn3)nc2n1C1CCCC1	rat	liver microsomes	1 µM	pH 7.4	49.8
O=C1CC[C@H](N2Cc3cc(N4CCN(CC5CCN(c6ccc([C@@H]7c8ccc(O)cc8CC[C@@H]7c7ccccc7)cc6)CC5)CC4)ccc3C2=O)C(=O)N1	Sprague-Dawley rat	hepatocytes	1 µM	–	83
